Laboratory results as given in ChEMBL document CHEMBL1137220, “2-(2-(dimethylaminomethyl)phenoxy)-5-iodophenylamine: an improved serotonin transporter imaging agent” (J Med Chem, 2004).

How the values were obtained:
[1] = Distribution ratio in hippocampus and cerebellum was determined after 60 min of intravenous administration of the compound; [125I]- is used as radioactive isotope; format: ADME, tissue-based; details: rat, 1 h
How it was run: (§1)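 After femoral-vein injection of 10 μCi [¹²⁵I] tracer in 0.2 mL saline under ether anaesthesia (three rats per group), brain regions were dissected, weighed and counted: cortex (frontal plus occipital), hippocampus, hypothalamus and cerebellum. %dose/g was calculated against a diluted injected-dose standard. Ratio = (region − cerebellum)/cerebellum on a %dose/g basis, with cerebellum as the background region.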

[2] = Regional brain distribution in rat cerebellum was determined after 24 hours of intravenous administration of the compound; [125I]- is used as radioactive isotope; format: ADME, tissue-based; details: in vivo
How it was run: (§2)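 Rats, three per group, injected with 10 μCi tracer in 0.2 mL saline via the femoral vein under ether anesthesia and killed by cardiac excision at the stated time. Cortex (frontal plus occipital), striatum, hippocampus, cerebellum and hypothalamus were dissected, weighed and gamma-counted. Values are % dose/g, calculated by comparison with counts of a 100-fold diluted aliquot of the injected dose.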

[3] = Biodistribution in rat thyroid was determined after 60 min of intravenous administration of the compound; [125I]- is used as radioactive isotope; format: ADME, organism-based, Thyroid gland; details: in vivo, 1 h
How it was run: (§3)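 Rats, three per group, under ether anaesthesia, received 10 μCi of [¹²⁵I]-labelled tracer in 0.2 mL saline into the femoral vein. They were killed by cardiac excision under ether at each time point. Organs were removed, weighed and counted. Percent dose per organ was calculated against counts of a 1% aliquot of the injected dose (100-fold diluted) counted at the same time.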

[4] = Regional brain distribution in rat hypothalamus was determined after 24 hours of intravenous administration of the compound; [125I]- is used as radioactive isotope; format: ADME, tissue-based; details: in vivo; how it was run: as §2
[5] = Biodistribution in rat brain was determined after 2 min of intravenous administration of the compound; [125I]- is used as radioactive isotope; format: ADME, organism-based; details: in vivo
How it was run: (§4)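 Rats under ether anesthesia, three per group, received 10 μCi tracer in 0.2 mL saline into the femoral vein. They were killed by cardiac excision under ether at each time point. Organs were removed, weighed and counted. Percent dose per organ was calculated against a 1%-of-injected-dose standard counted at the same time.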

[6] = Regional brain distribution in rat hypothalamus was determined after 11 hours of intravenous administration of the compound; [125I]- is used as radioactive isotope; format: ADME, tissue-based; details: in vivo; how it was run: as §2
[7] = Distribution ratio in cortex and cerebellum was determined after 240 min of intravenous administration of the compound; [125I]- is used as radioactive isotope; format: ADME, tissue-based; details: rat, 4 h; how it was run: as §1
[8] = Biodistribution in rat lung was determined after 6 hours of intravenous administration of the compound; [125I]- is used as radioactive isotope; format: ADME, organism-based; details: in vivo; how it was run: as §4
[9] = Distribution ratio in cortex and cerebellum was determined after 120 min of intravenous administration of the compound; [125I]- is used as radioactive isotope; format: ADME, tissue-based; details: rat, 2 h; how it was run: as §1
[10] = Biodistribution in rat muscle was determined after 240 min of intravenous administration of the compound; [125I]- is used as radioactive isotope; format: ADME, organism-based, Muscle tissue; details: in vivo, 4 h; how it was run: as §3
[11] = Regional brain distribution in rat hypothalamus was determined after 240 min of intravenous administration of the compound; [125I]- is used as radioactive isotope; format: ADME, tissue-based; details: in vivo, 4 h; how it was run: as §2
[12] = Biodistribution in rat kidney was determined after 11 hours of intravenous administration of the compound; [125I]- is used as radioactive isotope; format: ADME, organism-based; details: in vivo; how it was run: as §4
[13] = Distribution ratio in hippocampus and cerebellum was determined after 11 hrs of intravenous administration of the compound; [125I]- is used as radioactive isotope; format: ADME, tissue-based; details: rat; how it was run: as §1
[14] = Biodistribution in rat skin was determined after 6 hours of intravenous administration of the compound; [125I]- is used as radioactive isotope; format: ADME, organism-based, Zone of skin; details: in vivo; how it was run: as §3
[15] = Biodistribution in rat muscle was determined after 120 min of intravenous administration of the compound; [125I]- is used as radioactive isotope; format: ADME, organism-based, Muscle tissue; details: in vivo, 2 h; how it was run: as §3
[16] = Biodistribution in rat skin was determined after 11 hours of intravenous administration of the compound; [125I]- is used as radioactive isotope; format: ADME, organism-based, Zone of skin; details: in vivo; how it was run: as §3
[17] = Distribution ratio in hypothalamus and cerebellum was determined after 11 hours of intravenous administration of the compound; [125I]- is used as radioactive isotope; format: ADME, tissue-based; details: rat; how it was run: as §1
[18] = biological target: Sodium-dependent serotonin transporter (Homo sapiens, UniProt P31645); experiment: Binding affinity for serotonin transporter expressed in […] cells; format: cell-based
How it was run: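 Membranes from confluent pig kidney LLC-PK₁ cells stably expressing the respective transporter, homogenized and pelleted, 30–40 μg protein. Incubated with 0.4 nM [¹²⁵I]IPT or [¹²⁵I]IDAM and 8–10 competitor concentrations (10⁻¹⁰ to 10⁻⁵ M) in 50 mM Tris-HCl pH 7.4, 120 mM NaCl, 0.1% BSA, 1 h at room temperature. Nonspecific binding was defined with 10 μM CFT for IPT and 1 μM IDAM for IDAM. Filtration, gamma counting, nonlinear regression for Ki.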

[19] = Biodistribution in rat heart was determined after 30 min of intravenous administration of the compound; [125I]- is used as radioactive isotope; format: ADME, organism-based; details: in vivo, 0.5 h; how it was run: as §4
[20] = Regional brain distribution in rat cortex was determined after 30 min of intravenous administration of the compound; [125I]- is used as radioactive isotope; format: ADME; details: in vivo, 0.5 h; how it was run: as §2
[21] = Biodistribution in rat blood was determined after 11 hours of intravenous administration of the compound; [125I]- is used as radioactive isotope; format: ADME, organism-based; details: in vivo; how it was run: as §4
[22] = Distribution ratio in hippocampus and cerebellum was determined after 2 min of intravenous administration of the compound; [125I]- is used as radioactive isotope; format: ADME, tissue-based; details: rat; how it was run: as §1
[23] = Biodistribution in rat heart was determined after 60 min of intravenous administration of the compound; [125I]- is used as radioactive isotope; format: ADME, organism-based; details: in vivo, 1 h; how it was run: as §4
[24] = Regional brain distribution in rat hippocampus was determined after 24 hours of intravenous administration of the compound; [125I]- is used as radioactive isotope; format: ADME, tissue-based; details: in vivo; how it was run: as §2
[25] = Regional brain distribution in rat striatum was determined after 60 min of intravenous administration of the compound; [125I]- is used as radioactive isotope; format: ADME, tissue-based; details: in vivo, 1 h; how it was run: as §2
[26] = Biodistribution in rat skin was determined after 30 min of intravenous administration of the compound; [125I]- is used as radioactive isotope; format: ADME, organism-based, Zone of skin; details: in vivo, 0.5 h; how it was run: as §3
[27] = Regional brain distribution in rat hippocampus was determined after 11 hours of intravenous administration of the compound; [125I]- is used as radioactive isotope; format: ADME, tissue-based; details: in vivo; how it was run: as §2
[28] = Biodistribution in rat brain was determined after 30 min of intravenous administration of the compound; [125I]- is used as radioactive isotope; format: ADME, organism-based; details: in vivo, 0.5 h; how it was run: as §4
[29] = Regional brain distribution in rat cerebellum was determined after 6 hours of intravenous administration of the compound; [125I]- is used as radioactive isotope; format: ADME, tissue-based; details: in vivo; how it was run: as §2
[30] = Distribution ratio in hypothalamus and cerebellum was determined after 2 min of intravenous administration of the compound; [125I]- is used as radioactive isotope; format: ADME, tissue-based; details: rat; how it was run: as §1
[31] = Regional brain distribution in rat cortex was determined after 60 min of intravenous administration of the compound; [125I]- is used as radioactive isotope; format: ADME; details: in vivo, 1 h; how it was run: as §2
[32] = Biodistribution in rat spleen was determined after 2 min of intravenous administration of the compound; [125I]- is used as radioactive isotope; format: ADME, organism-based; details: in vivo; how it was run: as §3
[33] = Biodistribution in rat brain was determined after 60 min of intravenous administration of the compound; [125I]- is used as radioactive isotope; format: ADME, organism-based; details: in vivo, 1 h; how it was run: as §4

Sequence of Sodium-dependent serotonin transporter (P31645 whole entry): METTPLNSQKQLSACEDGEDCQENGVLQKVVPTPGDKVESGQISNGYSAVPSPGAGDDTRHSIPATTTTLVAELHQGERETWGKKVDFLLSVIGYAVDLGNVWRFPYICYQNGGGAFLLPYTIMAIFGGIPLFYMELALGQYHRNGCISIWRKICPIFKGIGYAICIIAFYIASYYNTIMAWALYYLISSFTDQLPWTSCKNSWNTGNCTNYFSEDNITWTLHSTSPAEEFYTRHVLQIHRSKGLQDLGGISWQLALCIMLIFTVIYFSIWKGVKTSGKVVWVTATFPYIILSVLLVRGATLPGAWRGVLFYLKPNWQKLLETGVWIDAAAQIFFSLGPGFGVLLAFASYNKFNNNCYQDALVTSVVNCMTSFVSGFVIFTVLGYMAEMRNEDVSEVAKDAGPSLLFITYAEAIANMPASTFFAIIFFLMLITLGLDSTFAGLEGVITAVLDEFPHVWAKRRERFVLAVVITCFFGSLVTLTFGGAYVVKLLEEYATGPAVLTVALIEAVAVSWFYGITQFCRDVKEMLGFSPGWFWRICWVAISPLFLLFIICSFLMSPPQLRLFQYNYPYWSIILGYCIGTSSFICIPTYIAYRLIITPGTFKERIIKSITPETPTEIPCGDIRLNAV

CN(C)Cc1ccccc1Oc1ccc(I)cc1N
Dose/g [1]: 1.3% | Dose/g [2]: 0.0049% | Dose [3]: 0.41% | Dose/g [4]: 0.006% | Dose [5]: 1.77% | Dose/g [6]: 0.01% | Dose/g [7]: 1.12% | Dose [8]: 0.25% | Dose/g [9]: 1.48% | Dose [10]: 6.27% | Dose/g [11]: 0.32% | Dose [12]: 0.4% | Dose/g [13]: 0.09% | Dose [14]: 15.5% | Dose [15]: 9.18% | Dose [16]: 10.9% | Dose/g [17]: 0.44% | Ki [18]: 0.37 nM | Dose [19]: 0.32% | Dose/g [20]: 1.25% | Dose [21]: 2.52% | Dose/g [22]: 0.13% | Dose [23]: 0.2% | Dose/g [24]: 0.004% | Dose/g [25]: 1.02% | Dose [26]: 11.3% | Dose/g [27]: 0.01% | Dose [28]: 2.12% | Dose/g [29]: 0.027% | Dose/g [30]: 0.24% | Dose/g [31]: 0.95% | Dose [32]: 0.44% | Dose [33]: 1.74%
